Reference: ChEMBL document CHEMBL2321650, “Novel HldE-K inhibitors leading to attenuated Gram negative bacterial virulence” (J Med Chem, 2013)
≈ marks a conversion by molar mass, not a printed value. Calls of active or inactive are those of the source. The calls are words filed in the database; no cut-off is given here.

Tests used:
[1] = tested on: Escherichia coli; test: Antimicrobial activity against hldE-deficient Escherichia coli O18:K1:H7 after overnight incubation; assay type: functional
[2] = tested on: Escherichia coli; test: Antimicrobial activity against wild type Escherichia coli O18:K1:H7 after overnight incubation; assay type: functional
In short: (§1)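 Broth microdilution MIC in cation-adjusted MHB, final inoculum 5 × 10⁵ CFU/mL from early-to-log preculture; serial compound dilutions in 2% DMSO, overnight at 35 °C, growth scored visually. Each strain tested with and without erythromycin (1 μg/mL for K12 ΔacrAB ΔtolC, 8 μg/mL for K1 wild type, 1 μg/mL for K1 ΔtolC).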

[3] = tested on: Escherichia coli; test: Antimicrobial activity against acrAB, tolC-deficient Escherichia coli str. K-12 substr. MG1655 after overnight incubation in presence of erythromycin; assay type: functional; in short: as §1
[4] = tested on: Escherichia coli; test: Antimicrobial activity against acrAB, tolC-deficient Escherichia coli str. K-12 substr. MG1655 after overnight incubation in absence of erythromycin; assay type: functional; in short: as §1
[5] = tested on: Escherichia coli; test: Antimicrobial activity against tolC-deficient Escherichia coli O18:K1:H7 after overnight incubation in absence of erythromycin; assay type: functional; in short: as §1
[6] = tested on: Escherichia coli; test: Antimicrobial activity against tolC-deficient Escherichia coli O18:K1:H7 after overnight incubation in presence of erythromycin; assay type: functional; in short: as §1
[7] = Inhibition of Escherichia coli O18:K1 C7 hldE-K expressed in Escherichia coli BL21 using beta-heptose 7-phosphate as substrate incubated for 30 mins prior to substrate addition measured after 30 mins by luminescence assay
In short: (§2)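 E. coli HldE (His-tagged, IPTG-induced, Ni-NTA-purified), 3 nM, preincubated 30 min at room temperature with inhibitor in Hepes pH 7.5, MnCl₂, KCl, 0.012% Triton-X100, DTT, MBP. Reaction with 0.2 μM heptose 7-phosphate and 0.2 μM ATP, 30 min at room temperature. Remaining ATP read by luciferase/luciferin luminescence; 6−10 concentrations fitted to a Langmuir model for IC50.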

[8] = tested on: Klebsiella pneumoniae; test: Inhibition of Klebsiella pneumoniae ATCC 700603 hldE-K expressed in Escherichia coli BL21 using beta-heptose 7-phosphate as substrate incubated for 30 mins prior to substrate addition measured after 30 mins by luminescence assay; conditions: ATCC 700603, BL21
In short: (§3)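 HldE kinase luminescence assay as for E. coli, with enzyme at 20 nM for K. pneumoniae, 20 nM for N. meningitidis and 10 nM for S. marcescens. Heptose 7-phosphate and ATP each at 0.2 μM; 30 min preincubation and 30 min reaction at room temperature.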

[9] = Inhibition of Neisseria meningitidis 2C43 hldE-K expressed in Escherichia coli BL21 using beta-heptose 7-phosphate as substrate incubated for 30 mins prior to substrate addition measured after 30 mins by luminescence assay; in short: as §3
[10] = Inhibition of Escherichia coli O18:K1 C7 ribokinase expressed in Escherichia coli BL21 using D-ribose as substrate incubated for 30 mins prior to substrate addition measured after 30 mins by luminescence assay
In short: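 Ribokinase run as the HldE kinase assay: purified E. coli ribokinase at 0.6 nM, 3 μM D-ribose, 3 μM ATP. Inhibitor preincubated 30 min, reaction run 30 min at room temperature, luciferase luminescence read-out, IC50 from 6−10 concentrations.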

[11] = Inhibition of Serratia marcescens NEM017811 hldE-K expressed in Escherichia coli BL21 using beta-heptose 7-phosphate as substrate incubated for 30 mins prior to substrate addition measured after 30 mins by luminescence assay; in short: as §3
[12] = tested on: Escherichia coli; test: Inhibition of Escherichia coli O18:K1 C7 hldE-K expressed in Escherichia coli BL21 using D-manno-heptose 7-phosphate as substrate incubated for 30 mins prior to substrate addition measured after 30 mins by luminescence assay; in short: as §2
[13] = Competitive reversible inhibition of Escherichia coli O18:K1 C7 hldE-K expressed in Escherichia coli BL21 using D-manno-heptose 7-phosphate as substrate incubated for 30 mins prior to substrate addition measured after 30 mins by double reciprocal plot analysis in presence of ATP
In short: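 ATP competition on E. coli HldE-K at 2 μM D-manno-heptose 7-phosphate with varied ATP. Initial velocities read by luciferase luminescence and analysed as a double reciprocal plot of 1/v versus 1/[ATP].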

[14] = tested on: Escherichia coli; test: Inhibition of Escherichia coli O18:K1 C7 hldE-K expressed in Escherichia coli BL21 using beta-heptose 7-phosphate as substrate incubated for 30 mins prior to substrate addition measured after 30 mins by luminescence assay in presence of Triton-X 100
In short: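 E. coli HldE kinase luminescence assay with Triton-X100 at 100 μM to 1 mM added to test for promiscuous, aggregation-type inhibition. Otherwise 3 nM enzyme, 30 min inhibitor preincubation, and 30 min reaction with heptose 7-phosphate and ATP at room temperature.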

[15] = tested on: HepG2; test: Cytotoxicity against human HepG2 cells after overnight incubation by one cell proliferation assay; assay type: cell-based
In short: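 HepG2 cells at 2 × 10⁴ per well in EMEM with 10% FBS, grown overnight at 37 °C in 5% CO₂. Medium then replaced by compound dilutions in medium with 2% DMSO for overnight incubation. Viability read by CellTiter Aqueous One MTS absorbance at 490 nm.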

[16] = tested on: Escherichia coli; test: Antimicrobial activity against acrAB, tolC-deficient Escherichia coli str. K-12 substr. MG1655 after 18 to 22 hrs; assay type: functional
[17] = tested on: Escherichia coli; test: Antimicrobial activity against tolC-deficient Escherichia coli O18:K1:H7 assessed as inhibition of LPS synthesis at 16 ug/mL after 5 hrs by silver staining-based electrophoretic analysis; assay type: functional, organism-based
In short: (§4)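 Exponential LB cultures diluted to 5 × 10⁵ CFU/mL, incubated with compound (from water/DMSO 50/50) at 37 °C about 5 h to OD 0.2−0.4. OD-normalized pellets were PBS-washed, SDS-denatured at 95−100 °C, proteinase K-treated 1 h at 55 °C, and run on 16% SDS-PAGE with silver staining. The lowest dose yielding Re-LPS was recorded.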

[18] = tested on: Escherichia coli; test: Antimicrobial activity against acrAB, tolC-deficient Escherichia coli str. K-12 substr. MG1655 assessed as inhibition of LPS synthesis at 2 ug/mL after 5 hrs by silver staining-based electrophoretic analysis; assay type: functional; in short: as §4

| Structure (SMILES) | MIC [3] [mg/L] | MIC [4] [mg/L] | MIC [5] [mg/L] | MIC [6] [mg/L] | IC50 [7] [µM] | other results |
| --- | --- | --- | --- | --- | --- | --- |
| CC[C@H]1OC(=O)[C@H](C)C(=O)[C@H](C)[C@@H](O[C@@H]2O[C@H](C)C[C@H](N(C)C)[C@H]2O)[C@](C)(OC)C[C@@H](C)C(=O)[C@H](C)[C@H]2N(CCCCn3cnc(-c4cccnc4)c3)C(=O)O[C@]12C [TELITHROMYCIN] | – | – | – | – | – | MIC [1]: 0.25 mg/L (≈ 0.308 µM); MIC [2]: 8 mg/L (≈ 9.85 µM) |
| NC(=O)COc1ccc2sc(CNc3nncc(-c4c(Cl)cccc4Cl)n3)nc2c1 | > 32 | > 32 | > 32 | > 32 | 0.067 | – |
| COc1ccc2sc(CNc3nncc(-c4c(C)cc(NCCN(C)C)cc4C)n3)nc2c1 | > 32 | > 32 | > 32 | > 32 | 0.082 | – |
| COc1ccc2sc(CNc3nncc(-c4c(C)cc(NC(C)=O)cc4C)n3)nc2c1 | > 32 | > 32 | > 32 | > 32 | 0.24 | – |
| O=C(O)COc1ccc2sc(CNc3nncc(-c4c(Cl)cccc4Cl)n3)nc2c1 | 32 | > 32 | > 32 | > 32 | 0.019 | IC50 [8]: 0.1 µM; IC50 [9]: 1.8 µM; IC50 [10]: > 300 µM; IC50 [11]: 0.041 µM |
| CO[C@H]1/C=C/O[C@@]2(C)Oc3c(C)c(O)c4c(O)c(c(/C=N/N5CCN(C)CC5)c(O)c4c3C2=O)NC(=O)/C(C)=C\C=C\[C@H](C)[C@H](O)[C@@H](C)[C@@H](O)[C@@H](C)[C@H](OC(C)=O)[C@@H]1C [RIFAMPIN] | – | – | – | – | – | MIC [1]: 0.125 mg/L (≈ 0.152 µM); MIC [2]: 8 mg/L (≈ 9.72 µM) |
| CC[C@H]1OC(=O)[C@H](C)[C@@H](O[C@H]2C[C@@](C)(OC)[C@@H](O)[C@H](C)O2)[C@H](C)[C@@H](O[C@@H]2O[C@H](C)C[C@H](N(C)C)[C@H]2O)[C@](C)(O)C[C@@H](C)C(=O)[C@H](C)[C@@H](O)[C@]1(C)O [ERYTHROMYCIN] | – | – | – | – | – | MIC [1]: 0.5 mg/L (≈ 0.681 µM); MIC [2]: 32 mg/L (≈ 43.6 µM) |
| COc1ccc2sc(CNc3nncc(-c4c(Cl)cccc4Cl)n3)nc2c1 | > 32 | > 32 | > 32 | > 32 | 0.13 | IC50 [8]: 2.3 µM; IC50 [9]: 13 µM; IC50 [10]: > 300 µM; IC50 [11]: 1.2 µM |
| COc1ccc2sc(CNc3nncc(-c4c(C)cccc4C)n3)nc2c1 | > 32 | > 32 | > 32 | > 32 | 0.36 | – |
| COc1cccc(OC)c1-c1cnnc(NCc2nc3ccccc3s2)n1 | – | – | – | – | 2 | inhibition [12]: Active; Ki [13]: 2.5 µM; inhibition [14]: Active |
| Oc1ccc2sc(CNc3nncc(-c4c(O)ccc5ccccc45)n3)nc2c1 | 0.063 | 2 (≈ 4.98 µM) | > 32 | 2 | 0.02 | IC50 [8]: 0.085 µM; IC50 [9]: 1.3 µM; IC50 [10]: > 300 µM; IC50 [11]: 0.041 µM; Activity [15]: 20 µg/mL |
| COc1ccc2sc(CNc3nncc(-c4c(C)cccc4O)n3)nc2c1 | 8 | > 32 | > 32 | > 32 | 0.069 | IC50 [8]: 0.43 µM; IC50 [9]: 9.8 µM; IC50 [10]: > 300 µM; IC50 [11]: 0.16 µM |
| CN(C)CCOc1ccc2sc(CNc3nncc(-c4c(Cl)cccc4Cl)n3)nc2c1 | 4 | 32 (≈ 67.3 µM) | > 32 | 16 | 0.082 | Activity [15]: > 32 µg/mL |
| Oc1ccc2sc(CNc3nncc(-c4c(Cl)cccc4Cl)n3)nc2c1 | > 32 | > 32 | > 32 | > 32 | 0.075 | – |
| COc1ccc2sc(CNc3nncc(-c4cc(-c5ccn[nH]5)ccc4Cl)n3)nc2c1 | > 32 | > 32 | > 32 | > 32 | 0.053 | – |
| COc1ccc2sc(CNc3nncc(-c4c(OC)ccc5ccccc45)n3)nc2c1 | > 32 | > 32 | > 32 | > 32 | 0.051 | – |
| O=C(COc1ccc2sc(CNc3nncc(-c4c(Cl)cccc4Cl)n3)nc2c1)NCCO | 2 | > 32 | > 32 | 16 | 0.049 | IC50 [8]: 0.15 µM; MIC [16]: > 32 mg/L; inhibition [17]: Active; IC50 [9]: 1.9 µM; IC50 [10]: > 300 µM; inhibition [18]: Active; IC50 [11]: 0.076 µM; Activity [15]: > 32 µg/mL |
| O=C(CO)NCCOc1ccc2sc(CNc3nncc(-c4c(Cl)cccc4Cl)n3)nc2c1 | 4 | > 32 | > 32 | > 32 | 0.071 | – |
| CO[C@@H]1[C@@H](OC(N)=O)[C@@H](O)[C@H](Oc2ccc3c(O)c(NC(=O)c4ccc(O)c(CC=C(C)C)c4)c(=O)oc3c2C)OC1(C)C [NOVOBIOCIN] | – | – | – | – | – | MIC [1]: 0.5 mg/L (≈ 0.816 µM); MIC [2]: 32 mg/L (≈ 52.2 µM) |
| CS(=O)(=O)NC(=O)COc1ccc2sc(CNc3nncc(-c4c(Cl)cccc4Cl)n3)nc2c1 | > 32 | > 32 | > 32 | > 32 | 0.016 | – |
| OCCOc1ccc2sc(CNc3nncc(-c4c(Cl)cccc4Cl)n3)nc2c1 | 0.5 | 16 (≈ 35.7 µM) | > 32 | 32 | 0.018 | Activity [15]: > 32 µg/mL |
| NCC(=O)NCCOc1ccc2sc(CNc3nncc(-c4c(Cl)cccc4Cl)n3)nc2c1 | 4 | 32 (≈ 63.4 µM) | > 32 | 32 | 0.1 | Activity [15]: 18 µg/mL |
| COc1cccc(OC)c1-c1cnnc(NCc2nc3ccc(Cl)cc3s2)n1 | – | – | – | – | 27 | – |
